According to ChEMBL document CHEMBL1275556, “High prevalence of plasmid-mediated quinolone resistance genes qnr and aac(6')-Ib-cr in clinical isolates of Enterobacteriaceae from nine teaching hospitals in China” (2008):
In brackets after ≈: the same amount, converted by molar mass.

Experiments:
[1] = system: Klebsiella pneumoniae; experiment: Antimicrobial activity against aac(6')-Ib-cr-negative Klebsiella pneumoniae SY22 harboring GyrA S83I, ParC S80I mutant, wild-type GyrB and qnrS genes by agar dilution method; assay type: functional
Procedure, shortened: (§1)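 MICs were determined by the CLSI agar dilution method (M7-A7) and interpreted against CLSI M100-S17 breakpoints.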

[2] = system: Klebsiella pneumoniae; experiment: Antimicrobial activity against aac(6')-Ib-cr-positive Klebsiella pneumoniae SY26 harboring GyrA S83I, ParC S80I mutant, wild-type GyrB and qnrB genes by agar dilution method; assay type: functional
Procedure, shortened: (§2)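 MICs were determined on clinical isolates by CLSI agar dilution (M7-A7) and interpreted against CLSI M100-S17 breakpoints.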

[3] = system: Klebsiella pneumoniae; experiment: Antimicrobial activity against aac(6')-Ib-cr-positive Klebsiella pneumoniae JN41 harboring GyrA S83I, ParC S80I mutant, wild-type GyrB and qnrB genes by agar dilution method; assay type: functional; procedure, shortened: as §2
[4] = system: Escherichia coli; experiment: Antimicrobial activity against aac(6')-Ib-cr-negative Escherichia coli PU12 harboring GyrA S83L mutant, wild-type GyrB, ParC and qnrS genes by agar dilution method; assay type: functional; procedure, shortened: as §1
[5] = system: Citrobacter freundii; experiment: Antimicrobial activity against aac(6')-Ib-cr-positive Citrobacter freundii JN1T by agar dilution method; assay type: functional; procedure, shortened: as §1
[6] = system: Citrobacter freundii; experiment: Antimicrobial activity against aac(6')-Ib-cr-positive Citrobacter freundii JS33 harboring GyrA T83I mutant, wild-type ParC, GyrB, qnrA and qnrB genes by agar dilution method; assay type: functional; procedure, shortened: as §1
[7] = system: Citrobacter freundii; experiment: Antimicrobial activity against aac(6')-Ib-cr-negative Citrobacter freundii JN64T harboring qnrA gene by agar dilution method; assay type: functional; procedure, shortened: as §1
[8] = system: Escherichia coli; experiment: Antimicrobial activity against aac(6')-Ib-cr-negative Escherichia coli PU12T harboring wild-type GyrA, GyrB, ParC and qnrS genes by agar dilution method; assay type: functional; procedure, shortened: as §1
[9] = system: Escherichia coli; experiment: Antimicrobial activity against aac(6')-Ib-cr-positive Escherichia coli FJ3 harboring GyrA S83L, ParC S80R mutant, wild-type GyrB and qnrB genes by agar dilution method; assay type: functional; procedure, shortened: as §1
[10] = system: Klebsiella pneumoniae; experiment: Antimicrobial activity against aac(6')-Ib-cr-positive Klebsiella pneumoniae WH99 harboring wild-type GyrA, ParC, GyrB and qnrB genes by agar dilution method; assay type: functional; procedure, shortened: as §2
[11] = system: Klebsiella pneumoniae; experiment: Antimicrobial activity against aac(6')-Ib-cr-positive Klebsiella pneumoniae JN41T harboring qnrB gene by agar dilution method; assay type: functional
Procedure, shortened: (§3)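 Transconjugants were made by conjugating a qnr/aac(6')-Ib-cr donor with azide-resistant E. coli J53. Selection used Trypticase soy agar with sodium azide 150 µg/ml and sulfamethoxazole 180 µg/ml. […] MICs were read by CLSI agar dilution (M7-A7) and interpreted per M100-S17.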

[12] = system: Klebsiella pneumoniae; experiment: Antimicrobial activity against aac(6')-Ib-cr-positive Klebsiella pneumoniae JN132T harboring qnrB gene by agar dilution method; assay type: functional; procedure, shortened: as §3
[13] = system: Citrobacter freundii; experiment: Antimicrobial activity against aac(6')-Ib-cr-positive Citrobacter freundii PU55 harboring GyrA T83I, ParC S80I mutant, wild-type GyrB, qnrA genes by agar dilution method; assay type: functional; procedure, shortened: as §1
[14] = system: Klebsiella pneumoniae; experiment: Antimicrobial activity against aac(6')-Ib-cr-positive Klebsiella pneumoniae WH99T harboring qnrB gene by agar dilution method; assay type: functional; procedure, shortened: as §3
[15] = system: Klebsiella pneumoniae; experiment: Antimicrobial activity against aac(6')-Ib-cr-positive Klebsiella pneumoniae JN132 harboring GyrA S83I, ParC S80I mutant, wild-type GyrB and qnrB genes by agar dilution method; assay type: functional; procedure, shortened: as §2
[16] = system: Escherichia coli; experiment: Antimicrobial activity against aac(6')-Ib-cr-positive Escherichia coli FJ3T harboring wild-type GyrA, ParC, GyrB and qnrB genes by agar dilution method
[17] = system: Citrobacter freundii; experiment: Antimicrobial activity against aac(6')-Ib-cr-positive Citrobacter freundii JN1 harboring GyrA T83I, ParC S80I mutant, wild-type GyrB and qnrA genes by agar dilution method; assay type: functional; procedure, shortened: as §1
[18] = system: Klebsiella pneumoniae; experiment: Antimicrobial activity against aac(6')-Ib-cr-negative Klebsiella pneumoniae SY22T harboring qnrS gene by agar dilution method; assay type: functional; procedure, shortened: as §1
[19] = system: Enterobacter cloacae; experiment: Antimicrobial activity against aac(6')-Ib-cr-negative Enterobacter cloacae GZ47T harboring qnrB gene by agar dilution method; assay type: functional
[20] = system: Enterobacter cloacae; experiment: Antimicrobial activity against aac(6')-Ib-cr-negative Enterobacter cloacae FJ67 harboring […] and qnrS genes by agar dilution method; assay type: functional
[21] = system: Klebsiella pneumoniae; experiment: Antimicrobial activity against aac(6')-Ib-cr-positive Klebsiella pneumoniae SY26T harboring wild-type GyrA, ParC, GyrB and qnrB genes by agar dilution method; assay type: functional
Procedure, shortened: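 Transconjugants were made by conjugating a qnr/aac(6')-Ib-cr donor with azide-resistant E. coli J53. MICs were read by CLSI agar dilution (M7-A7) and interpreted per M100-S17.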

[22] = system: Enterobacter cloacae; experiment: Antimicrobial activity against aac(6')-Ib-cr-negative Enterobacter cloacae GZ47 harboring qnrB and qnrS genes by agar dilution method; assay type: functional
[23] = system: Citrobacter freundii; experiment: Antimicrobial activity against aac(6')-Ib-cr-positive Citrobacter freundii TJ15 harboring GyrA T83I, ParC S80I mutant, wild-type GyrB, qnrB genes by agar dilution method; assay type: functional; procedure, shortened: as §1
[24] = system: Enterobacter cloacae; experiment: Antimicrobial activity against aac(6')-Ib-cr-negative Enterobacter cloacae WH42T harboring qnrA gene by agar dilution method; assay type: functional
[25] = system: Klebsiella pneumoniae; experiment: Antimicrobial activity against aac(6')-Ib-cr-positive Klebsiella pneumoniae GZ40 harboring GyrA S83I, ParC S80I mutant, wild-type GyrB and qnrB genes by agar dilution method; assay type: functional; procedure, shortened: as §1
[26] = system: Enterobacter cloacae; experiment: Antimicrobial activity against aac(6')-Ib-cr-negative Enterobacter cloacae GZ51T harboring qnrA gene by agar dilution method; assay type: functional
[27] = system: Citrobacter freundii; experiment: Antimicrobial activity against aac(6')-Ib-cr-positive Citrobacter freundii TJ15T harboring wild-type GyrA, ParC, GyrB genes by agar dilution method; assay type: functional; procedure, shortened: as §1
[28] = system: Enterobacter cloacae; experiment: Antimicrobial activity against aac(6')-Ib-cr-negative Enterobacter cloacae WH42 harboring wild-type GyrA, ParC, GyrB and qnrA genes by agar dilution method; assay type: functional
[29] = system: Enterobacter cloacae; experiment: Antimicrobial activity against aac(6')-Ib-cr-negative Enterobacter cloacae FJ61 harboring GyrA S83I, GyrA D87A, ParC S80I mutant, wild-type GyrB and qnrS genes by agar dilution method; assay type: functional
[30] = system: Enterobacter cloacae; experiment: Antimicrobial activity against aac(6')-Ib-cr-negative Enterobacter cloacae FJ67T harboring qnrS gene by agar dilution method; assay type: functional
[31] = system: Enterobacter cloacae; experiment: Antimicrobial activity against aac(6')-Ib-cr-positive Enterobacter cloacae FJ63T harboring qnrS gene by agar dilution method; assay type: functional
[32] = system: Citrobacter freundii; experiment: Antimicrobial activity against aac(6')-Ib-cr-negative Citrobacter freundii JN64 harboring GyrA T83I, wild-type ParC, GyrB and qnrA genes by agar dilution method; assay type: functional; procedure, shortened: as §1
[33] = system: Enterobacter cloacae; experiment: Antimicrobial activity against aac(6')-Ib-cr-negative Enterobacter cloacae SH39 harboring GyrA S83I, ParC S80I mutant, wild-type GyrB and qnrA genes by agar dilution method; assay type: functional
[34] = system: Enterobacter cloacae; experiment: Antimicrobial activity against aac(6')-Ib-cr-negative Enterobacter cloacae GZ51 harboring qnrA gene by agar dilution method; assay type: functional
[35] = system: Enterobacter cloacae; experiment: Antimicrobial activity against aac(6')-Ib-cr-positive Enterobacter cloacae FJ63 harboring GyrA S83I, GyrA D87A, ParC S80I mutant, wild-type GyrB and qnrS genes by agar dilution method; assay type: functional
[36] = system: Klebsiella pneumoniae; experiment: Antimicrobial activity against aac(6')-Ib-cr-positive Klebsiella pneumoniae GZ40T harboring qnrB gene by agar dilution method
[37] = system: Citrobacter freundii; experiment: Antimicrobial activity against aac(6')-Ib-cr-positive Citrobacter freundii PU55T harboring wild-type GyrA, ParC, GyrB and qnrA genes by agar dilution method
[38] = system: Citrobacter freundii; experiment: Antimicrobial activity against aac(6')-Ib-cr-positive Citrobacter freundii JS33T harboring qnrA gene by agar dilution method; assay type: functional; procedure, shortened: as §1

Structure (SMILES)	MIC [1] [µg/mL]	MIC [2] [µg/mL]	MIC [3] [µg/mL]	MIC [4] [µg/mL]	MIC [5] [µg/mL]	MIC [6] [µg/mL]	MIC [7] [µg/mL]	MIC [8] [µg/mL]	MIC [9] [µg/mL]	MIC [10] [µg/mL]	MIC [11] [µg/mL]	MIC [12] [µg/mL]	MIC [13] [µg/mL]	MIC [14] [µg/mL]	MIC [15] [µg/mL]	MIC [16] [µg/mL]	MIC [17] [µg/mL]	MIC [18] [µg/mL]	MIC [21] [µg/mL]	MIC [23] [µg/mL]	also measured
CO/N=C(\C(=O)N[C@@H]1C(=O)N2C(C(=O)[O-])=C(C[N+]3(C)CCCC3)CS[C@H]12)c1csc(N)n1	1 (≈ 2.08 µM)	0.5 (≈ 1.04 µM)	2 (≈ 4.16 µM)	2 (≈ 4.16 µM)	1 (≈ 2.08 µM)	0.25 (≈ 0.52 µM)	4 (≈ 8.32 µM)	2 (≈ 4.16 µM)	8 (≈ 16.6 µM)	2 (≈ 4.16 µM)	1 (≈ 2.08 µM)	2 (≈ 4.16 µM)	1 (≈ 2.08 µM)	1 (≈ 2.08 µM)	2 (≈ 4.16 µM)	4 (≈ 8.32 µM)					
CC(C)(O/N=C(\C(=O)N[C@@H]1C(=O)N2C(C(=O)[O-])=C(C[n+]3ccccc3)CS[C@H]12)c1csc(N)n1)C(=O)O [CEFTAZIDIME]	4 (≈ 7.32 µM)	256 (≈ 468 µM)	2 (≈ 3.66 µM)	4 (≈ 7.32 µM)	1 (≈ 1.83 µM)	16 (≈ 29.3 µM)	2 (≈ 3.66 µM)	1 (≈ 1.83 µM)	4 (≈ 7.32 µM)	16 (≈ 29.3 µM)	1 (≈ 1.83 µM)	32 (≈ 58.5 µM)	64 (≈ 117 µM)	4 (≈ 7.32 µM)	32 (≈ 58.5 µM)	2 (≈ 3.66 µM)	64 (≈ 117 µM)	1 (≈ 1.83 µM)	16 (≈ 29.3 µM)	4 (≈ 7.32 µM)	MIC [19]: 2 µg/mL (≈ 3.66 µM); MIC [20]: 4 µg/mL (≈ 7.32 µM); MIC [22]: 128 µg/mL (≈ 234 µM); MIC [24]: 16 µg/mL (≈ 29.3 µM); MIC [25]: 256 µg/mL (≈ 468 µM); MIC [26]: 32 µg/mL (≈ 58.5 µM); MIC [27]: 2 µg/mL (≈ 3.66 µM); MIC [28]: 256 µg/mL (≈ 468 µM); MIC [29]: 16 µg/mL (≈ 29.3 µM); MIC [30]: 4 µg/mL (≈ 7.32 µM); MIC [31]: 4 µg/mL (≈ 7.32 µM); MIC [32]: 64 µg/mL (≈ 117 µM); MIC [33]: 2 µg/mL (≈ 3.66 µM); MIC [34]: 64 µg/mL (≈ 117 µM); MIC [35]: 128 µg/mL (≈ 234 µM)
O=C(O)c1cn(C2CC2)c2cc(N3CCNCC3)c(F)cc2c1=O [CIPROFLOXACIN]	> 32	> 32	> 32		1 (≈ 3.02 µM)	4 (≈ 12.1 µM)				2 (≈ 6.04 µM)	0.5 (≈ 1.51 µM)	1 (≈ 3.02 µM)	> 32	1 (≈ 3.02 µM)	> 32		> 32	0.5 (≈ 1.51 µM)	0.5 (≈ 1.51 µM)	16 (≈ 48.3 µM)	MIC [36]: 1 µg/mL (≈ 3.02 µM); MIC [25]: > 32 µg/mL; MIC [37]: 1 µg/mL (≈ 3.02 µM); MIC [32]: 8 µg/mL (≈ 24.1 µM); MIC [38]: 0.5 µg/mL (≈ 1.51 µM)
